Only some compounds are listed: those with a hit (about 2.7% of all), similar ones and a draw of the others.
Env fusion inh – inhibitors of HIV-1 Env-driven cell-cell fusion, primary screen, HeLa-JRFL effector, CEM21 target cells, luciferase; inhibition, % at 12.3 µM; 1.1% of 360,000 active;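 active = mean replicate inhibition score of at least 50 and every replicate individually at or above 50; inconclusive = only one of the two criteria met; inactive = mean below 50 and not all replicates reaching 50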
F508del corr – F508del CFTR correction, initial screen, CFBE line, single point | activity (quench increase), % at 7.58 µM | CFBE cells, YFP halide quenching; stimulated with forskolin plus potentiator P3; % fluorescence drop versus neutral controls | 0.36% of 350,000 active;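 active = mean added fluorescence quench of at least 8% versus neutral control, with both replicates also reaching 8%; inconclusive = only one of the mean or replicate conditions met; inactive = mean below 8% and not both replicates reaching 8%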;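 also: cells transiently co-express mutant CFTR-F508del with the halide-sensitive YFP; corrector assay measuring rescue of mutant channel to the surface after 24 h compound exposure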
S100A4 inh HTS – inhibitors of S100A4-myosin IIA peptide binding, primary screen, biochemical, fluorescence polarization, TAMRA-MyoIIA peptide; Protein S100-A4 (Homo sapiens), P26447; inhibition, % at 10.7 µM; 0.14% of 360,000 active; AID 652163, 2013;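 active = mean inhibition of at least 70% across replicates, with every replicate also reaching that level; inconclusive = mean inhibition reaches 70% but some replicates fall short; inactive = mean inhibition below 70%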
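incubation = readout 5 min after mixing, signal stable up to 60 min | system = S100A4 monomer protein | buffer or medium = HEPES pH 7.2 with CaCl2, KCl, NaCl, DTT, Triton | benchmarks = neutral control DMSO, positive control TFP | also added = fluorescent myosin IIA peptide, 5 nM | compound dosing = one concentration per compound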
FGF22 binding – binders of human FGF22 protein, primary screen, FGF22 synaptogenesis inhibitor project, biophysical, thermal shift, single point; activity (Tm shift, normalised), % at 9.99 µM; 1.5% of 340,000 active; Fibroblast growth factor 22 (Homo sapiens), Q9HCT0; recombinant FGF22 thermal shift, SYPRO orange fluorescence; percent of sucrose octasulfate shift, DMSO zero;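 active = mean Tm shift, scaled 0 neutral to 100 positive control, at about 1.3% or above, every replicate too, limit read from the data; inconclusive = no clear call, values can overlap the other calls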
E-sel inducer – E-selectin induction in HUVECs, primary screen, imaging, HUVEC, immunofluorescence imaging, single point; 0.37% of 260,000 active; P16581; AID 686992, 2013; activation, % at 7.58 µM; normalized: neutral wells 0, TNF-alpha wells 100;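 active = mean E-selectin-positive cell signal at least 10% of the positive control, reached in at least 60% of replicates, without over 20% cell loss; inconclusive = no rule given, readout overlaps actives, possibly toxicity-flagged; inactive = the rest, including those meeting only one limit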
Target sequence (P16581 whole entry, looked up): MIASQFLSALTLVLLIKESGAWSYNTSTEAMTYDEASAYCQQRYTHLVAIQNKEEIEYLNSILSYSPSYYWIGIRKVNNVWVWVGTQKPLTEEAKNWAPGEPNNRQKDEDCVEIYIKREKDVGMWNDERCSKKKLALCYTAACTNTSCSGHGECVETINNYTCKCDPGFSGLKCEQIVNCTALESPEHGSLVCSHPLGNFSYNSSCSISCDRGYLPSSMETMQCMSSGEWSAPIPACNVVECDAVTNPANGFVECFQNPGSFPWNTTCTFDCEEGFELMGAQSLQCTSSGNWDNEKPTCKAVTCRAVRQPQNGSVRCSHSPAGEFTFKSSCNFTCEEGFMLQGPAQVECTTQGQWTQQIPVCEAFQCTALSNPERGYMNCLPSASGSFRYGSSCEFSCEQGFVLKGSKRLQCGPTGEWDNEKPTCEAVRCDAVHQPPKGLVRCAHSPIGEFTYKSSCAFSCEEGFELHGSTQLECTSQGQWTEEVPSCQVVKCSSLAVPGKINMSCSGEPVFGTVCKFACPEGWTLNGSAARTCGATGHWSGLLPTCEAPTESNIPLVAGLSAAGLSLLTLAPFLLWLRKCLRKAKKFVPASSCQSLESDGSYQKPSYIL
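assay system = HUVEC, human umbilical vein endothelial cells | input = 3,000 HUVEC seeded per well | medium = EGM-2 growth medium on 0.1% gelatin-coated wells | dosing = one compound dose added by pin transfer | signal = immunofluorescence imaging | read-out basis = % PE-positive cells | control set = TNF-alpha, DMSO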
Numbers stand for hits; – = inactive; ? = inconclusive; · = no result given; [ ] = remark or other dose.

SMILES	Env fusion inh	F508del corr	S100A4 inh HTS	FGF22 binding	E-sel inducer
NC(=O)c1ncn([C@@H]2O[C@H](CNCc3cccn3-c3ccncc3)[C@@H](O)[C@H]2O)n1	–	–	–	43.1	–
COc1ccc(C(=O)CSc2ccccc2C(=O)O)cc1	–	–	–	44.1	·
NC(=S)c1ncc(C(F)(F)F)cc1Cl	–	–	–	–	·
Cc1oc2c(Cl)c(Cl)c(O)c(CN(C)C)c2c1C(=O)c1ccc(Cl)cc1	64	–	–	–	·
CC(C)N(Cc1nc(-c2ccccc2)no1)C(=O)CN(C)S(=O)(=O)c1ccc(Br)cc1	69.6	·	·	·	·
C=CCn1c(SCC(=O)NCc2ccc3c(c2)OCO3)nc2scc(-c3ccc(F)cc3)c2c1=O	107	·	·	·	·
CC(=O)Nc1ccc(NC(=O)CSc2nc(N)c(NC(=O)c3ccccc3F)c(=O)[nH]2)cc1	–	–	?	–	–
COc1ccc(S(=O)(=O)Nc2ccc3c(c2)C(=O)N([C@@H](C)CO)C[C@@H](C)[C@H](CN(C)C(=O)c2ccccc2)OCCCC[C@H](C)O3)cc1	–	–	–	–	–
C[C@@H]1CN([C@H](C)CO)S(=O)(=O)c2ccc(C#C[C@@H](C)O)cc2O[C@@H]1CN(C)C(=O)C1CC1	–	–	121	–	–
COc1ccc(S(=O)(=O)Nc2ccc3c(c2)C(=O)N([C@@H](C)CO)C[C@H](C)[C@@H](CN(C)C(=O)Nc2ccc(F)cc2)OCCCC[C@H](C)O3)cc1	–	–	–	–	–
Nc1nc(F)nc2c1ncn2[C@@H]1O[C@H](CO)[C@@H](O)[C@H]1O	73	·	–	–	–
Cc1ccc(S(=O)(=O)Nc2cccc3c2O[C@@H](CN(C)C(=O)NC(C)C)[C@H](C)CN([C@H](C)CO)C3=O)cc1	·	–	–	–	–
O=C(C[C@@H]1CC[C@@H]2[C@H](COC[C@@H](O)CN2Cc2nccs2)O1)NCc1ccc(F)cc1	–	–	–	–	–
O=C(Nc1ccc(OCC(F)(F)C(F)F)c(C(F)(F)F)c1)c1ccccc1O	78	·	·	·	·
Cc1ccc(S(=O)(=O)N(C)C[C@@H]2Oc3ccc(NC(=O)Nc4ccc(C(F)(F)F)cc4)cc3C(=O)N([C@@H](C)CO)C[C@@H]2C)cc1	·	–	–	2.8	–
CN1C(=O)c2cc(NC(=O)c3cccs3)ccc2OC[C@H]2O[C@@H](CC(=O)O)CC[C@@H]21	·	–	·	·	–
CCC(=O)Nc1ccc2c(c1)OC[C@H](C)N(C(=O)CC1CC1)C[C@H](C)[C@H](OC)CN(C)C2=O	·	–	95.9	–	–
CCN(CC(O)c1cccc(O)c1)C(=O)C12CC3CC(CC(C3)C1)C2 (stereo not given)	74	–	–	–	·
CCOC(=O)N1CCN(Cc2c(NC(=O)c3ccco3)sc(C)c2C)CC1	–	–	–	43.6	–
CNC[C@H]1Oc2ccc(NC(=O)Nc3cccc4ccccc34)cc2C(=O)N([C@H](C)CO)C[C@@H]1C	·	–	–	–	·
CN(C)c1cccc(C(=O)NCc2ccc3c(c2)OCO3)c1	–	–	–	–	29.1
O=C(Nc1ccc(S(=O)(=O)N2CCCCC2c2cccnc2)cc1)c1c(F)cccc1F (stereo not given)	–	–	–	44	·
C[C@@H]1CCCCO[C@@H](CN(C)Cc2ccccc2)[C@@H](C)CN([C@H](C)CO)C(=O)c2cc(NC(=O)Nc3ccccc3)ccc2O1	–	–	–	–	·
COc1ccc(Cc2nnc(NC(=O)c3ccc(F)cc3)s2)cc1OC	–	8.6	–	–	·
COc1ccc(S(=O)(=O)N(C)C[C@@H]2Oc3c(NC(=O)C4CCCCC4)cccc3C(=O)N([C@@H](C)CO)C[C@H]2C)cc1	·	–	–	–	–
SMILES	Env fusion inh	F508del corr	S100A4 inh HTS	FGF22 binding	E-sel inducer
CCOc1ccc(-c2nnc3ccc(SCC(=O)Nc4nc5ccc(C)cc5s4)nn23)cc1	–	·	–	–	–
CO[C@H]1CN(C)C(=O)c2ccc(NC(C)=O)cc2OC[C@@H](C)N(Cc2cncnc2)C[C@@H]1C	–	–	–	–	–
O=C(c1cccc(Br)c1)N1CCN(c2cnn(-c3ccccc3)c(=O)c2Cl)CC1	–	–	–	–	–
O=C(NCc1ccco1)C1CC(c2ccc(F)cc2)=NO1 (stereo not given)	–	–	–	–	–
CCN(C(=O)COC(=O)/C=C/c1ccc2c(c1)OCO2)c1c(N)n(Cc2ccccc2)c(=O)[nH]c1=O	–	–	–	–	·
CC(=O)Nc1nc(-c2ccc3c(c2)CC(C)N3C(=O)C2CC2)c(C)s1 (stereo not given)	58.6	–	–	–	–
CCCCN1C(=O)C(CC(=O)NC2CC2)CC(C(=O)N(CC)CC)=C1C (stereo not given)	–	–	–	43	–
C[C@@H]1CN([C@@H](C)CO)C(=O)c2cc(NC(=O)Nc3ccc(F)cc3)ccc2O[C@@H]1CN(C)Cc1ccc(-c2ccccc2)cc1	–	–	–	–	?
CCCCOc1ccc(C(=O)Nc2ccc(OCC(=O)N3CCOCC3)cc2)cc1	·	–	–	–	–
C[C@H]1CN([C@@H](C)CO)S(=O)(=O)c2ccc(-c3cccnc3)cc2O[C@@H]1CN(C)Cc1ccncc1	–	–	–	–	–
Cc1nn(C)c2c1NC(=O)CS2	–	–	–	43	–
COc1ccc2c3c(n(C)c2c1)[C@@H](CO)N(C(C)=O)CC31CN(C(=O)C2CC2)C1	·	–	·	–	–
CC(C)C#Cc1cnc2c(c1)C(=O)N([C@H](C)CO)C[C@@H](C)[C@H](CN(C)Cc1ccc3c(c1)OCO3)O2	–	·	–	–	–
COCCCNC(=S)Nc1cc2oc3ccccc3c2cc1OC	67.6	?	–	–	–
Cc1noc(C)c1S(=O)(=O)Nc1ccc2c(c1)C(=O)N([C@H](C)CO)C[C@@H](C)[C@H](CN(C)Cc1ccc3c(c1)OCO3)O2	·	–	–	–	26
Cc1c(NC(=O)c2ccc(N(C)S(=O)(=O)c3ccccc3)cc2)c(=O)n(-c2ccccc2)n1C	–	–	–	43	–
CC(C)NC(=O)Nc1ccc2c(c1)CC(=O)N([C@@H](C)CO)C[C@H](C)[C@H](CN(C)S(=O)(=O)c1ccccc1)O2	–	–	–	·	–
C[C@@H]1CCCCO[C@H](CN(C)S(=O)(=O)c2cn(C)cn2)[C@@H](C)CN([C@H](C)CO)C(=O)c2cc(NC(=O)Nc3cccc4ccccc34)ccc2O1	–	–	–	1.7	–
CCC(C(=O)NC(C)(C)C)n1c(C(c2ccccc2)c2ccccc2)nc2ccccc21 (stereo not given)	86.0	–	–	–	–
S=C(Nc1ccccc1)N1CCN(c2ccccc2)CC1	–	–	–	·	–

Screens as filed in PubChem BioAssay.
